# Screening data (PubChem)
# MBD2 DNA inh: inhibitors of MBD2 binding to methylated DNA, primary screen, biochemical, TR-FRET, DNA-binding domain, human. Methyl-CpG-binding domain protein 2 (Homo sapiens), Q9UBB5. MBD2 binding to methylated oligonucleotide. inhibition, % at 4.4 µM. 370,000 tested, 0.31% active. AID 686964, 2013; in the data active means inhibition above about 13%
# Target sequence (Q9UBB5 whole entry, looked up, the tested form may be a part): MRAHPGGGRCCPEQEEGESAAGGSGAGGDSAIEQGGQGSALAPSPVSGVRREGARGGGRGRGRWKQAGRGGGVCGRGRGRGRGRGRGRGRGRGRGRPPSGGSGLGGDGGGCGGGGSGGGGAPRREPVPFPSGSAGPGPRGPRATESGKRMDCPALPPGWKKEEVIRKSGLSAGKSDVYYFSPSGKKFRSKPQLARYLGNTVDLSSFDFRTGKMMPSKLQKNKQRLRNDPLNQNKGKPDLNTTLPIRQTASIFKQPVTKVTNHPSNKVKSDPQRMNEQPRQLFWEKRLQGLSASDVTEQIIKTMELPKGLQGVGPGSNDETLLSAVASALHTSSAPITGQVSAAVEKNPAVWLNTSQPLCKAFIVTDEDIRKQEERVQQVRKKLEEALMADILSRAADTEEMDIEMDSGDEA
# LEDGF integ inh: blockers of LEDGF/p75-dependent integrase strand transfer – biochemical, TR-FRET, high throughput, primary screen | HIV-1 integrase (with human LEDGF/p75) | TR-FRET IN-LEDGF/p75 DNA integration, Eu/Cy5 | inhibition, % at 3.7 µM | AID 743269, 2014 | 370,000 tested, 0.64% active;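 active means inhibition above the screen-wide mean plus 3 SD, cut at about 13% in these data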;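 further: signal is the Cy5 over europium emission ratio at 671 and 618 nm; 0% = plate median of compound wells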
# UHRF1 MBD2 ctr: UHRF1 methylated DNA binding inhibitors, primary screen, counter-screen for MBD2 inhibitor project, biochemical, TR-FRET, human UHRF1, single concentration; E3 ubiquitin-protein ligase UHRF1 (Homo sapiens), Q96T88; UHRF1 binding to methylated oligo; inhibition, % at 4.4 µM; 370,000 tested, 0.75% active; AID 687016, 2013; in the data active means inhibition above about 21%;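 further: UHRF1 SRA domain binding a hemimethylated CpG hairpin DNA probe; 0% = median of test compound wells and 100% = reference inhibitor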
# TDP2 inh: human TDP2 enzyme inhibitors, primary screen, biochemical, epi absorbance, recombinant enzyme; 370,000 tested, 0.34% active; T5PNP hydrolysis, p-nitrophenol absorbance 415 nm; inhibition, % at 12.8 µM;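 active means inhibition above the mean of all tested compounds plus 3 SD, set per campaign, cut at about 25% in these data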;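 further: 0% = DMSO with enzyme and 100% = buffer with substrate but no TDP2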
#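 System – recombinant human TDP2 · Quantity – TDP2 enzyme at 120 nM final · Doses – single concentration, 12.8 µM nominal, with 1% DMSO · Incubation – 2 h at 37 °C · Measured by – epi absorbance of p-nitrophenol freed from T5PNP by hydrolysis · Read-out – % inhibition relative to enzyme-containing and enzyme-free wells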
# core dimer inh: inhibitors of HCV core protein dimerization, primary screen, biochemical, TR-FRET, high-throughput. 300,000 tested, 0.33% active. TR-FRET GST/Flag-core106 dimerization, 1536-well. inhibition, % at 5 µM;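 active means inhibition above the mean of all tested compounds plus 3 SD, set per screening campaign, cut at about 45% in these data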
#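 System: GST-tagged and Flag-tagged HCV core protein residues 1-106 / Input: core106 proteins, GST 13.5 nM and Flag 17 nM / Buffer or medium: KF-containing HEPES buffer, pH 7.45, DTT, CHAPS, BSA / Probe or stimulus: Eu-anti-GST and XL665-anti-Flag labelled anti-tag antibodies / Schedule: 4 h, 22.5 °C incubation / Technique: TR-FRET 671 and 617 nm emission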
# The depositor's hits bear a star; · = no result given. Hits are enriched below; roughly 1.8% of the tested compounds scored in any of these assays.
SMILES,MBD2 DNA inh,LEDGF integ inh,UHRF1 MBD2 ctr,TDP2 inh,core dimer inh
O=C1CC2(CCN(C(=O)c3ccc(F)cc3)CC2)Oc2ccccc21,-3,40*,2,-6,-2
CC(C)(C)SCCNS(=O)(=O)c1ccc(F)cc1,1,-2,24*,-5,-5
COc1ccc(OCc2cc(C(=O)NC(C)Cn3cncn3)no2)c(Cl)c1 (configuration not stated),9,7,27*,5,5
CCC(C)n1c(NC(=O)c2ccccc2)c(C#N)c2nc3ccccc3nc21 (configuration not stated),2,28*,8,77*,37
COC(=O)[C@]12C[C@H](CC(=O)NCc3ccc(OC)c(OC)c3)C(=O)N(Cc3ccccc3)C1=C[C@H](C(C)(C)C)O[C@@H]2C,-1,-1,0,5,·
Cc1ccc(-n2c(-c3ccccc3)cc(/C=N/NC(=O)CC#N)c2-c2ccccc2)cc1,3,1,8,7,15
O=C1CC2(CCN(C(=O)c3ccccc3F)CC2)Oc2ccccc21,-7,0,0,3,0
CCN(CC)c1ccc(NC(=O)CSc2ccsc2[N+](=O)[O-])c(C)c1,-2,-1,-4,-2,49*
N#Cc1nc(-c2ccccc2F)oc1NCCc1ccccc1,1,5,2,-11,-4
Cc1ccc(-n2[nH]c(C)c(C=NCc3ccncc3)c2=O)cc1,0,-1,-6,15,-2
CCOC(=O)C1CCCN(Cc2cc(=O)oc3cc(C)c(C(C)C)cc23)C1 (configuration not stated),-1,0,26*,-11,6
Cc1cc(C(=O)O)ccc1-c1ccc(/C=C2\SC(=O)N(CC(=O)Nc3ccc4c(c3)OCO4)C2=O)o1,6,-2,24*,13,·
CCCCNS(=O)(=O)CC1NCc2ccc(C)cc21 (configuration not stated),-5,-4,-5,7,·
Cc1ccc(C)c(N2CCN(S(=O)(=O)c3ccc4[nH]c(=O)ccc4c3)CC2)c1,5,6,0,-7,46*
O=S(=O)(NCCCCNS(=O)(=O)c1ccc(F)cc1)c1ccc(F)cc1,-3,3,0,5,2
Cc1ccccc1OCC(=O)N/N=C/c1ccc([N+](=O)[O-])o1,-2,0,2,-9,13
COc1ccc(-n2cnnc2SCC(=O)Nc2cccnc2Cl)cc1,-1,3,21*,3,0
COc1ccc(CCNC(=O)c2cc(-c3ccc(Cl)c(Cl)c3)oc2C)cc1,9,5,22*,0,0
CCCCN1CN2Cc3cc(OC)ccc3C2CS1(=O)=O (configuration not stated),-5,0,-4,10,·
COc1ccccc1Cc1c(C(C)(C)C)nc2c3ccccc3ccn12,6,2,23*,1,·
O=C1C2C3C=CC(CC3)C2C(=O)N1c1ccc(F)cc1 (configuration not stated),0,-3,-1,8,-12
CCN(CC)c1ccc(-c2nnc(SCC(=O)N(CCOC)c3c(N)n(CC(C)C)c(=O)[nH]c3=O)o2)cc1,1,-1,80*,1,-4
